Assay results: ChEMBL document CHEMBL4024777, “Discovery of LY3104607: A Potent and Selective G Protein-Coupled Receptor 40 (GPR40) Agonist with Optimized Pharmacokinetic Properties to Support Once Daily Oral Treatment in Patients with Type 2 Diabetes Mellitus” (J Med Chem, 2018)
The source made the active and inactive calls. The calls are words filed in the database; no cut-off is given here.

Legend:
[1] = Half life in Beagle dog at 1 mg/kg, iv; assay type: ADME, organism-based, Canis lupus familiaris; conditions: in vivo
[2] = Tmax in Beagle dog at 300 mg/kg, po; assay type: ADME, organism-based, Canis lupus familiaris; conditions: in vivo
How it was run: (§1)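 Dogs dosed orally at 30, 100 or 300 mg/kg, N = 2 per dose.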

[3] = Drug metabolism in rat hepatocytes assessed as glucuronidation; assay type: ADME, cell-based, Hepatocyte
[4] = tested on: Rattus norvegicus; experiment: Toxicity in Zucker fa/fa rat assessed as alteration in food consumption at 1 to 10 mg/kg, po; assay type: organism-based; conditions: in vivo
How it was run: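 Male Zucker fa/fa rats, 10 weeks old, given daily oral doses of 1, 3 or 10 mg/kg for 21 days. Body weight and food consumption tracked, with a reference agonist as positive control.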

[5] = AUC (0 to 24 hrs) in Beagle dog at 30 mg/kg, po; assay type: ADME, organism-based, Canis lupus familiaris; parameters: dose 30 mg/kg, time < 24 hr, route oral; conditions: in vivo
[6] = AUC (0 to 24 hrs) in Sprague-Dawley rat at 1 mg/kg, iv; assay type: ADME, organism-based; parameters: dose 1 mg/kg, time < 24 hr, route intravenous; conditions: in vivo
[7] = Half life in Sprague-Dawley rat at 1 mg/kg, po; assay type: ADME, organism-based; conditions: in vivo
[8] = biological target: Free fatty acid receptor 1 (Rattus norvegicus) (UniProt Q8K3T4); experiment: Agonist activity at GPR40 in Sprague-Dawley rat islets assessed as glucose-stimulated insulin secretion levels at 1 uM in presence of 11.2 mM glucose by ELISA (reference value: 6.24 ng/ml)
[9] = biological target: Free fatty acid receptor 1 (Rattus norvegicus) (UniProt Q8K3T4); experiment: Agonist activity at rat PK-tagged GPR40 expressed in human U2OS cells assessed as EA-tagged beta-arrestin recruitment after 90 mins in presence of 1 % heat inactivated FBS by beta-galactosidase reporter gene assay relative to untreated control; assay type: cell-based
[10] = AUC (0 to 24 hrs) in Beagle dog at 1 mg/kg, iv; assay type: ADME, organism-based, Canis lupus familiaris; parameters: time < 24 hr, dose 1 mg/kg, route intravenous; conditions: in vivo
[11] = Clearance in Beagle dog at 1 mg/kg, iv; assay type: ADME, organism-based, Canis lupus familiaris; conditions: in vivo
[12] = Initial plasma concentration in Sprague-Dawley rat at 1 mg/kg, iv; assay type: ADME, organism-based
[13] = Tmax in Sprague-Dawley rat at 500 mg/kg, po; assay type: ADME, organism-based; conditions: in vivo
[14] = Tmax in Beagle dog at 30 mg/kg, po; assay type: ADME, organism-based, Canis lupus familiaris; conditions: in vivo; how it was run: as §1
[15] = biological target: T1, Peroxisome proliferator-activated receptor alpha (Homo sapiens) (UniProt Q07869); experiment: Displacement of [3H]-agonist from human PPARalpha expressed in baculovirus infecetd Sf9 cells system up to 30 uM after 10 hrs in presence of DR2 by scintillation proximity assay
T1 sequence (whole entry): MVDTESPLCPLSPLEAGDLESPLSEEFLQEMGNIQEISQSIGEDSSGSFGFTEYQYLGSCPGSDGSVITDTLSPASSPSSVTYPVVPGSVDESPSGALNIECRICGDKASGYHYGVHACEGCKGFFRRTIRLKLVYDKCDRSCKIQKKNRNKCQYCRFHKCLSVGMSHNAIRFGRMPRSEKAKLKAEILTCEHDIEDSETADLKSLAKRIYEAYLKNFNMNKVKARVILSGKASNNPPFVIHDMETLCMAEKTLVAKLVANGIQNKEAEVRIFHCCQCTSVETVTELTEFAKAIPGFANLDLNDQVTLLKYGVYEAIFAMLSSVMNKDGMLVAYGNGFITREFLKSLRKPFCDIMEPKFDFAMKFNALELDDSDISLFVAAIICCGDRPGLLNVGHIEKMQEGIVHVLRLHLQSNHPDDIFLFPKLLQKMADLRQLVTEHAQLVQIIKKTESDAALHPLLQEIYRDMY
How it was run: (§2)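 PPAR alpha, delta and gamma binding and functional activity were each tested at concentrations up to 30 µM.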

[16] = tested on: Rattus norvegicus; experiment: Antidiabetic activity in Zucker fa/fa rat assessed as reduction in blood glucose AUC at 1 to 10 mg/kg, po administered for 1 day followed by OGTT at 1 hr after compound dosing and measured 60 mins post glucose challenge by oral glucose tolerance test; assay type: functional, organism-based
How it was run: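 Male Zucker fa/fa rats, 10 weeks old, were dosed orally with 1, 3 or 10 mg/kg, alongside a reference GPR40 agonist as positive control. The OGTT was run 1 h after dosing with a 2 g/kg oral glucose load. Blood glucose was sampled at 0, 10, 20, 40 and 60 min, with the legend also listing 120 min. Glucose AUC was assessed on day 1.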

[17] = biological target: T1, Peroxisome proliferator-activated receptor alpha (Homo sapiens); experiment: Agonist activity at GAL4-fused human PPARalpha expressed in African green monkey CV1 cells up to 30 uM after 24 hrs by luciferase reporter gene assay; assay type: cell-based; how it was run: as §2

Chain of Free fatty acid receptor 1 (Rattus norvegicus) (Q8K3T4 whole entry): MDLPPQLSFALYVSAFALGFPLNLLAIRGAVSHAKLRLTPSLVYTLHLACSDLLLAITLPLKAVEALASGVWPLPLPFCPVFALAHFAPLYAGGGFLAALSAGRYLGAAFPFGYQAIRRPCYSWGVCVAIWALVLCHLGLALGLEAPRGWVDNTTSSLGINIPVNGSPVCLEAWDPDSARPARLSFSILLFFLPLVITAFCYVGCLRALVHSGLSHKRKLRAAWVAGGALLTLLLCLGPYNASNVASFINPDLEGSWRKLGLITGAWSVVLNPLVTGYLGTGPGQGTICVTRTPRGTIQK

half-life [1]: 6.53 h
Tmax [2]: 6 h
Drug metabolism [3]: Metabolite_Detected
AUC(0-t) at 24 h [5]: 120000 ng·h/mL
AUC(0-t) at 24 h [6]: 12700 ng·h/mL
half-life [7]: 4.68 h
Activity [8]: 17.1 ng/mL
%max [9]: 130%
AUC(0-t) at 24 h [10]: 27300 ng·h/mL
clearance [11]: 0.601 mL/min/kg
C0 [12]: 4340 ng/mL
Tmax [13]: 6.7 h
Tmax [14]: 2 h
Activity [15]: inactive
Activity [17]: inactive
Structure (SMILES): CC#C[C@@H](CC(=O)O)c1ccc(OCc2ccc3nc(-c4c(C)cccc4C)nn3c2)cc1
Activity [4]: Non-Toxic
Activity [16]: Active
